# Calls of active or inactive are those of the source. The calls are words filed in the database; no cut-off is given here.
# Assays:
# Type in all cases: functional
# SF-268 = assay: Anticancer activity against human SF268 cells assessed as cell growth at 100 uM after 48 hrs by SRB assay; conditions: SF-268, 48 h, read-out: Activity
# Procedure, shortened: (§1)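 NCI one-dose primary screen on a three-line panel (breast MCF7, lung NCI-H460, CNS SF-268). Cells were inoculated and preincubated 24–48 h, then exposed to a single concentration of 10−4 M for 48 h. The endpoint was sulforhodamine B protein staining, and results are expressed as percent growth relative to untreated control cells. Negative values denote cytotoxicity.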
# MCF7 = assay: Anticancer activity against human MCF7 cells assessed as cell growth at 100 uM after 48 hrs by SRB assay; conditions: MCF7, 48 h, read-out: Activity; procedure, shortened: as §1
# NCI-H460 [1] = assay: Anticancer activity against human NCI-H460 cells assessed as cell growth at 100 uM after 48 hrs by SRB assay; conditions: NCI-H460, 48 h, read-out: Activity; procedure, shortened: as §1
# CAKI-1 = assay: Growth inhibition of human CAKI-1 cells after 48 hrs by SRB assay
# Procedure, shortened: (§2)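 NCI five-dose assay against the ~60-cell-line panel (nine cancer types). Tenfold dilutions from 10−4 to 10−8 M were used with continuous 48-h exposure and SRB absorbance readout. Percent growth was computed from time-zero, control and treated absorbances. GI50 is the concentration giving 50% lower net protein increase than controls. Values not reached are reported as beyond the tested range.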
# Hs-578T = assay: Growth inhibition of human Hs 578T cells after 48 hrs by SRB assay; procedure, shortened: as §2
# UO-31 = assay: Growth inhibition of human UO31 cells after 48 hrs by SRB assay
# Procedure, shortened: (§3)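 NCI ~60-cell-line five-dose screen. Cells were preincubated 24-48 h, then given compound at 10-fold dilutions from 10^-4 to 10^-8 M with 48 h continuous exposure. SRB protein stain was read by absorbance at time zero, in untreated control and with drug. GI50 was derived from [(Ti-Tz)/(C-Tz)]x100=50, TGI from Ti=Tz, and LC50 from [(Ti-Tz)/Tz]x100=-50.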
# OVCAR-4 = assay: Growth inhibition of human OVCAR4 cells after 48 hrs by SRB assay; procedure, shortened: as §2
# OVCAR-3 = assay: Growth inhibition of human OVCAR3 cells after 48 hrs by SRB assay; procedure, shortened: as §2
# SNB-75 = assay: Growth inhibition of human SNB75 cells after 48 hrs by SRB assay; procedure, shortened: as §2
# Malme-3M = assay: Growth inhibition of human MALME-3M cells after 48 hrs by SRB assay; procedure, shortened: as §2
# NCI-H322M = assay: Growth inhibition of human NCI-H322M cells after 48 hrs by SRB assay; procedure, shortened: as §2
# SF-539 = assay: Growth inhibition of human SF539 cells after 48 hrs by SRB assay; procedure, shortened: as §2
# TK-10 = assay: Growth inhibition of human TK10 cells after 48 hrs by SRB assay; procedure, shortened: as §3
# ACHN = assay: Growth inhibition of human ACHN cells after 48 hrs by SRB assay; procedure, shortened: as §2
# 786-0 [2] = assay: Growth inhibition of human 786-0 cells after 48 hrs by SRB assay; procedure, shortened: as §2
# OVCAR-8 = assay: Growth inhibition of human OVCAR8 cells after 48 hrs by SRB assay; procedure, shortened: as §2
# OVCAR-5 = assay: Growth inhibition of human OVCAR5 cells after 48 hrs by SRB assay; procedure, shortened: as §2
# UACC-62 = assay: Growth inhibition of human UACC62 cells after 48 hrs by SRB assay; procedure, shortened: as §3
# SF-295 = assay: Growth inhibition of human SF295 cells after 48 hrs by SRB assay; procedure, shortened: as §2
# HCC 2998 = assay: Growth inhibition of human HCC2998 cells after 48 hrs by SRB assay; procedure, shortened: as §2
# NCI-H522 = assay: Growth inhibition of human NCI-H522 cells after 48 hrs by SRB assay; procedure, shortened: as §2
# HOP69 = assay: Growth inhibition of human […] cells after 48 hrs by SRB assay; procedure, shortened: as §2
# A549 = assay: Growth inhibition of human A549/ATCC cells after 48 hrs by SRB assay; procedure, shortened: as §2
# MDA-MB-231 = assay: Growth inhibition of human MDA-MB-231/ATCC cells after 48 hrs by SRB assay; procedure, shortened: as §2
# PC-3 = assay: Growth inhibition of human PC3 cells after 48 hrs by SRB assay; procedure, shortened: as §2
# 786-0 [3] = assay: Growth inhibition of human 786-O cells after 48 hrs by SRB assay; procedure, shortened: as §2
# M14 = assay: Growth inhibition of human M14 cells after 48 hrs by SRB assay; procedure, shortened: as §2
# LOX IMVI = assay: Growth inhibition of human LOXIMVI cells after 48 hrs by SRB assay; procedure, shortened: as §2
# U-251 = assay: Growth inhibition of human U251 cells after 48 hrs by SRB assay; procedure, shortened: as §3
# HCT-116 = assay: Growth inhibition of human HCT116 cells after 48 hrs by SRB assay; procedure, shortened: as §2
# NCI-H460 [4] = assay: Growth inhibition of human NCI-H460 cells after 48 hrs by SRB assay; procedure, shortened: as §2
# NCI-H23 = assay: Growth inhibition of human NCI-H23 cells after 48 hrs by SRB assay; procedure, shortened: as §2
# HOP-62 = assay: Growth inhibition of human HOP62 cells after 48 hrs by SRB assay; procedure, shortened: as §2
# RPMI18226 = assay: Growth inhibition of human […] cells after 48 hrs by SRB assay; procedure, shortened: as §2
# MOLT-4 = assay: Growth inhibition of human MOLT4 cells after 48 hrs by SRB assay; procedure, shortened: as §2
# MDA-MB-435 = assay: Growth inhibition of human MDA-MB-435 cells after 48 hrs by SRB assay; procedure, shortened: as §2
# KM12 = assay: Growth inhibition of human KM12 cells after 48 hrs by SRB assay; procedure, shortened: as §2
# SR = assay: Growth inhibition of human SR cells after 48 hrs by SRB assay; procedure, shortened: as §3
# CCRF-CEM = assay: Growth inhibition of human CCRF-CEM cells after 48 hrs by SRB assay; procedure, shortened: as §2
# SNB- = assay: Growth inhibition of human SNB cells after 48 hrs by SRB assay; procedure, shortened: as §2
# HOP-92 = assay: Growth inhibition of human HOP92 cells after 48 hrs by SRB assay; procedure, shortened: as §2
# BT-549 = assay: Growth inhibition of human BT549 cells after 48 hrs by SRB assay; procedure, shortened: as §2
# NCI/ADR-RES = assay: Growth inhibition of human NCI/ADR-RES cells after 48 hrs by SRB assay; procedure, shortened: as §2
# UACC-257 = assay: Growth inhibition of human UACC257 cells after 48 hrs by SRB assay; procedure, shortened: as §3
# SK-MEL-5 = assay: Growth inhibition of human SK-MEL-5 cells after 48 hrs by SRB assay; procedure, shortened: as §2
# EKVX = assay: Growth inhibition of human EKVX cells after 48 hrs by SRB assay; procedure, shortened: as §2
# RXF 393 = assay: Growth inhibition of human RXF393 cells after 48 hrs by SRB assay; procedure, shortened: as §2
structure (smiles),measurement,setting,value
COc1ccc2cc(C(=O)Nc3nccs3)sc(=O)c2c1OC,growth at 100 µM,SF-268,98%
same,growth at 100 µM,MCF7,95%
same,growth at 100 µM,NCI-H460 [1],94%
same,pGI50,CAKI-1,inactive
same,pTGI,CAKI-1,inactive
same,pGI50,Hs-578T,inactive
same,pTGI,Hs-578T,inactive
same,pGI50,UO-31,inactive
same,pTGI,UO-31,inactive
same,pGI50,OVCAR-4,inactive
same,pTGI,OVCAR-4,inactive
same,pGI50,OVCAR-3,inactive
same,pTGI,OVCAR-3,inactive
same,pGI50,SNB-75,inactive
same,pTGI,SNB-75,inactive
same,pGI50,Malme-3M,inactive
same,pTGI,Malme-3M,inactive
same,pGI50,NCI-H322M,inactive
same,pTGI,NCI-H322M,inactive
same,pGI50,SF-539,inactive
same,pTGI,SF-539,inactive
same,pGI50,TK-10,inactive
same,pTGI,TK-10,inactive
same,pGI50,ACHN,inactive
same,pTGI,ACHN,inactive
same,pGI50,786-0 [2],inactive
same,pTGI,786-0 [2],inactive
same,pGI50,OVCAR-8,inactive
same,pTGI,OVCAR-8,inactive
same,pGI50,OVCAR-5,inactive
same,pTGI,OVCAR-5,inactive
same,pGI50,UACC-62,inactive
same,pTGI,UACC-62,inactive
same,pGI50,SF-295,inactive
same,pTGI,SF-295,inactive
same,pGI50,HCC 2998,inactive
same,pTGI,HCC 2998,inactive
same,pGI50,NCI-H522,inactive
same,pTGI,NCI-H522,inactive
same,pGI50,HOP69,inactive
same,pTGI,HOP69,inactive
same,pGI50,A549,inactive
same,pTGI,A549,inactive
same,pGI50,MDA-MB-231,inactive
same,pTGI,MDA-MB-231,inactive
same,pGI50,PC-3,inactive
same,pTGI,PC-3,inactive
same,pGI50,786-0 [3],inactive
same,pTGI,786-0 [3],inactive
same,pGI50,M14,inactive
same,pTGI,M14,inactive
same,pGI50,LOX IMVI,inactive
same,pTGI,LOX IMVI,inactive
same,pGI50,U-251,inactive
same,pTGI,U-251,inactive
same,pGI50,HCT-116,inactive
same,pTGI,HCT-116,inactive
same,pGI50,NCI-H460 [4],inactive
same,pTGI,NCI-H460 [4],inactive
same,pGI50,NCI-H23,inactive
same,pTGI,NCI-H23,inactive
same,pGI50,HOP-62,inactive
same,pTGI,HOP-62,inactive
same,pGI50,RPMI18226,inactive
same,pTGI,RPMI18226,inactive
same,pGI50,MOLT-4,inactive
same,pTGI,MOLT-4,inactive
same,pGI50,MDA-MB-435,inactive
same,pTGI,MDA-MB-435,inactive
same,pGI50,KM12,inactive
same,pTGI,KM12,inactive
same,pGI50,SR,inactive
same,pTGI,SR,inactive
same,pGI50,CCRF-CEM,inactive
same,pTGI,CCRF-CEM,inactive
same,pGI50,SNB-,inactive
same,pTGI,SNB-,inactive
same,pGI50,HOP-92,inactive
same,pTGI,HOP-92,inactive
same,pGI50,BT-549,inactive
same,pTGI,BT-549,inactive
same,pGI50,NCI/ADR-RES,inactive
same,pTGI,NCI/ADR-RES,inactive
same,pGI50,UACC-257,inactive
same,pTGI,UACC-257,inactive
same,pGI50,SK-MEL-5,inactive
same,pTGI,SK-MEL-5,inactive
same,pGI50,EKVX,inactive
same,pTGI,EKVX,inactive
same,pGI50,RXF 393,inactive
same,pTGI,RXF 393,inactive

# — ChEMBL document CHEMBL3124905, “Isothiocoumarin-3-carboxylic acid derivatives: synthesis, anticancer and antitrypanosomal activity evaluation” (Eur J Med Chem, 2014)
